Screens (PubChem)
Only some compounds are listed: those with a hit (about 4.9% of all), similar ones and a draw of the others.
STAT1 activator: STAT1 signaling activators, primary screen, cell-based, HTS, luciferase reporter | activation (% of control), % at 5.5 µM | actives 2.6% (n = 200,000) | NIH 3T3 STAT1-luciferase reporter, IFN-gamma, luminescence; 100% = IFN-gamma alone, no compound;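 active = activation above the screen-wide mean activation plus 3 SD, cut at about 130% in these data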;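 note: raw ratio to IFN-gamma control signal so 100% means no change and 0% no light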
STAT3 activator: IL-6 driven STAT3 reporter potentiators, primary screen, U3A cells, luciferase, luminescence, MLSCN library. IL-6 STAT3-luciferase reporter; 100% = signal with IL-6 EC80 alone. activation (% of control), % at 5.6 µM. actives 0.91% (n = 190,000);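 active = activation above the screen-wide mean of compound activation plus 3 SD, cut at about 130% in these data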;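 note: 0% = background luminescence of wells with medium and substrate only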
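Material: STAT3-luciferase reporter U3A cells. Controls: IL-6-treated wells, 100% activation. Read-out: % activation versus median of IL-6-stimulated wells. Probe or stimulus: IL-6 stimulus at 33 ng/mL final. Timing: compound 1 h, then IL-6 6 h at 37 °C. Signal: reporter luminescence signal.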
NF-kB expr up: activators of NF-kB expression in neurons, primary screen, cell-based, HTS | human neuronal cells, NF-kB reporter expression; hits give high values | fold change at 12.5 µM | actives 1.6% (n = 190,000) | AID 1239, 2008; in the data active = fold change above about 3.3
APP 5'UTR act: activators of APP 5'UTR luciferase reporter, primary screen, SH-SY5Y cells. actives 1% (n = 190,000). activation, % at 2 µM. AID 1276, 2008. SH-SY5Y APP 5'UTR luciferase reporter, luminescence; zero percent = DMSO vehicle wells;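 active = activation above a set limit, based on mean plus 3 SD of controls, cut at about 140% in these data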
STAT3 inh-1: IL-6 driven STAT3 reporter inhibitors, primary screen, U3A cells, luciferase, luminescence, MLSCN library | inhibition, % at 5.5 µM | IL-6 STAT3-luciferase reporter; host cell line lacks STAT1 | AID 862, 2007 | actives 0.89% (n = 190,000);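 active = inhibition above the mean inhibition across all screened compounds plus 3 SD, cut at about 44% in these data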;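 note: 0% = DMSO only wells and 100% = 100 µM nifuroxazide control wells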
STAT1 blocker: STAT1 signaling inhibitors, primary screen, cell-based, HTS, luciferase reporter; NIH 3T3 STAT1-luciferase reporter, IFN-gamma, luminescence; inhibition, % at 5.5 µM; actives 0.35% (n = 200,000);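 active = inhibition above a set limit, the mean inhibition across all tested compounds plus 3 SD, cut at about 34% in these data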;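 note: 0% = IFN-gamma with DMSO and 100% = IFN-gamma with 300 µM nifuroxazide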
STAT3 inh-2: STAT3 reporter inhibitors, retest of hits, confirmation, U3A cells, luciferase, luminescence; inhibition, % at 5.7 µM; AID 1265, 2008; actives 45% (n = 1,200); IL-6 STAT3 luciferase reporter; cell line lacks STAT1; shares compounds with STAT3 inh-1;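 active = inhibition above the hit cutoff computed for the primary STAT3 screen, cut at about 44% in these data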;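 note: 0% = IL-6 plus DMSO and 100% = IL-6 plus nifuroxazide control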
NFkB inh STAT3ct: NF-kB reporter inhibitors in human cells, confirmation, counter-screen for STAT3 inhibitor project, cell-based, HEK293T, luciferase, TNF-alpha stimulus; shares compounds with STAT3 inh-1; TNF-alpha induced; actives 36% (n = 1,200); AID 1308, 2008; inhibition, % at 5.7 µM;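 active = inhibition above the mean of solvent-only control wells plus 3 SD, cutoff set per campaign, cut at about 13% in these data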;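 note: 0% = TNF-alpha with DMSO and 100% = TNF-alpha with MG high control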
STAT1 inh 2: STAT1 reporter inhibitors, IFN-gamma induced, confirmation, counter-screen for STAT3 inhibitor project, cell-based, NIH 3T3, luciferase luminescence | inhibition, % at 5.7 µM | shares compounds with STAT3 inh-1 | actives 27% (n = 1,200) | NIH 3T3 STAT1-luciferase reporter;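 active = inhibition above the mean plus 3 SD of solvent-only control wells, limit set per screening run, cut at about 16% in these data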;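 note: 0% = DMSO with IFN-gamma and 100% = nifuroxazide control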
An asterisk follows results filed as active; . = not tested or not shown.

SMILES	STAT1 activator	STAT3 activator	NF-kB expr up	APP 5'UTR act	STAT3 inh-1	STAT1 blocker	STAT3 inh-2	NFkB inh STAT3ct	STAT1 inh 2
C=CCn1c(C)cc(C(=O)CSc2nc3ccccc3[nH]2)c1C	73	22	0.74	122	99*	30	61*	15*	-64
CCN(CC)c1ccc(/C=C/c2nc3ccccc3s2)cc1	79	50	1.4	76	66*	23	23	-8	-91
COC(=O)C(C(=O)Nc1ccccc1C)C1CCCCCC1 (stereo not drawn)	91	101	3.1	12	4	9	.	.	.
CSc1nncn1/N=C/c1ccc([N+](=O)[O-])cc1	98	111	1	-2	-5	1	.	.	.
Cc1ccc(-c2nc(-c3ccccc3)no2)cc1	148*	55	10*	132	55*	-35	40	5	-49
CC[n+]1c(/C=C2\Sc3ccccc3N2C)ccc2cccc(C)c21	91	33	0.1	-52	84*	9	80*	31*	8
O=C(O)c1cccc(N/N=C/c2ccc(F)c(F)c2)c1	85	107	1	118	0	15	.	.	.
CCC1CCCCN1C(=O)CSc1nc(N)cc(N)n1 (stereo not drawn)	99	92	1.1	12	15	0	.	.	.
O=C(CCNc1ccc(Cc2ccncc2)cc1)c1ccc([N+](=O)[O-])cc1	100	97	0.97	12	6	-1	.	.	.
COc1ccc(-n2nnnc2S(=O)(=O)Cc2ccc(C(=O)O)cc2)cc1	76	94	0.84	-16	6	26	.	.	.
CCOC(=O)N1CCC(Nc2ncnc3c2cnn3-c2ccc(C)cc2C)CC1	86	51	0.73	-18	64*	16	49*	14*	14
O=Cc1c(-c2ccc(F)cc2)nc2ccccn12	101	90	0.93	9	13	-3	.	.	.
CC[n+]1ccccc1/C=C/c1ccc(N(C)C)cc1	70	43	0.71	2	68*	31	60*	4	14
CC(C)C(=O)Nc1ccc(NC(=O)c2cccnc2)cn1	97	91	0.96	-8	14	4	.	.	.
CCOc1ccc(C(=O)NCCCN2CCOCC2)cc1OCC	103	97	1.1	-4	8	-6	.	.	.
O=[N+]([O-])c1ccc(N/N=C/c2sc(N3CCOCC3)nc2-c2ccccc2)c(S(=O)(=O)Nc2ccc(Cl)cc2)c1	90	31	1.1	-6	81*	10	71*	48*	54*
COc1ccc(C(NC(=O)C2CCCCC2)c2c(O)ccc3ccccc23)cc1 (stereo not drawn)	89	101	1.3	-20	-4	12	.	.	.
O=C(c1cc(-c2ccc(F)cc2)on1)N1CCCC1	121	66	3.5*	80	46*	-23	10	-34	-84
N#Cc1c(NC(=O)CSc2ncn[nH]2)sc2c1CCCC2	80	52	0.46	.	60*	21	57*	18*	2
CC(C)(C)C(=O)Nc1cc(S(=O)(=O)N2CCCCC2)ccc1N1CCCCC1	102	111	0.83	16	-11	-4	.	.	.
